Series [1] is described as follows: Prodrug conversion in C57BL/6 mouse brain assessed as 2-(3-chloro-4-((3-((7-propyl-3-(trifluoromethyl)-benzo[d]isoxazol-6-yl)oxy)propyl)thio)phenyl)acetic acid level at 9.14 umol/kg, ip measured after 1 hr in presence of FAAH inhibitor PF-3845 by LC-MS/MS analysis. Type of series: ADME, organism-based. To be noted: in vivo. An outline of the steps: (§1)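 Male C57BL/6 mice (n=3) received PF-3845 at 1 mg/kg i.p., then prodrug at […] i.p. 1 h later; comparators received prodrug alone. Vehicle was DMSO. Whole brain was taken 1 h after prodrug and homogenized in water with d₆-sobetirome internal standard. It was extracted with EtOAc/MeCN and parent acid was measured by LC-MS/MS; mean ± SEM, 2-tailed unpaired t test.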

Series [2] is described as follows: AUC (0.5 to 6 hrs) in C57BL/6 mouse serum assessed as 2-(3-chloro-4-((3-((7-propyl-3-(trifluoromethyl)-benzo[d]isoxazol-6-yl)oxy)propyl)thio)phenyl)acetic acid level at 9.14 umol/kg, ip by LC-MS/MS analysis. Type of series: ADME, organism-based. More on the design: dose 9.14 umol/kg, time 0.5-6 hr, route intraperitoneal. To be noted: in vivo. The gist of the method: (§2)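 Male wild-type C57BL/6 mice (8−10 weeks, n=3 per time point) received parent drug or equimolar prodrug at […] i.p. in DMSO. Brain and serum were collected at 0.5, 2 and 6 h. Parent acid was quantified by LC-MS/MS against vehicle-tissue standard curves with d₆-sobetirome internal standard. AUC0.5–6 h was computed from the time course; mean ± SEM.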

Series [3] can be described thus: Brain to serum concentration ratio, Kp of the compound in C57BL/6 mouse assessed as 2-(3-chloro-4-((3-((7-propyl-3-(trifluoromethyl)-benzo[d]isoxazol-6-yl)oxy)propyl)thio)phenyl)acetic acid level at 9.14 umol/kg, ip by LC-MS/MS analysis. Type of series: ADME, organism-based. An outline of the steps: (§3)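 Brain-to-serum ratio Kp was calculated from brain and serum parent-drug AUC0.5–6 h (ng/g*h). These AUCs came from male C57BL/6 mice (n=3 per time point) given parent drug or equimolar prodrug at […] i.p. in DMSO, sampled at 0.5, 2 and 6 h. Parent acid was quantified by LC-MS/MS with d₆-sobetirome internal standard.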

A short description of series [4]: AUC (0.5 to 6 hrs) in C57BL/6 mouse brain assessed as 2-(3-chloro-4-((3-((7-propyl-3-(trifluoromethyl)-benzo[d]isoxazol-6-yl)oxy)propyl)thio)phenyl)acetic acid level at 9.14 umol/kg, ip by LC-MS/MS analysis. It is filed as ADME, organism-based. The arrangement: time upper 6 hr, dose 9.14 umol/kg, time lower 0.5 hr, route intraperitoneal. The note with it: in vivo. An outline of the steps:
as §2

Series [5] deals with T1, Fatty-acid amide hydrolase 1 (Homo sapiens, UniProt O00519).
T1 sequence (O00519 whole entry): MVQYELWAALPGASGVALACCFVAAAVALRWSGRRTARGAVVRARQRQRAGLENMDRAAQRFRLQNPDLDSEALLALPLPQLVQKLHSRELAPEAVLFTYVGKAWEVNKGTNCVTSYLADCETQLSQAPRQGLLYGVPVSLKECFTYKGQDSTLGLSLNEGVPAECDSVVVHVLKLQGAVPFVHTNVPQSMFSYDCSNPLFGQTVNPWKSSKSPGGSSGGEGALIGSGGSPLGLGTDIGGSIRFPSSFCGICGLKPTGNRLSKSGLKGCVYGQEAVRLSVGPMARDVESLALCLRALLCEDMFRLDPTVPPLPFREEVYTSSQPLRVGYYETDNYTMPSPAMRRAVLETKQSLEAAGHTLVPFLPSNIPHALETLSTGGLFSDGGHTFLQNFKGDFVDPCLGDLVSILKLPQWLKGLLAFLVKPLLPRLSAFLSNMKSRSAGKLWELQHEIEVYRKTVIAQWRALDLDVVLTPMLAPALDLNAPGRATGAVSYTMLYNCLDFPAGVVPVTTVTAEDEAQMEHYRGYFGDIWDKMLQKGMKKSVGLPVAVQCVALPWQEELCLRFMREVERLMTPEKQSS
Put plainly: Substrate activity at FAAH1 in human brain S9 fraction assessed as 2-(3-chloro-4-((3-((7-propyl-3-(trifluoromethyl)-benzo[d]isoxazol-6-yl)oxy)propyl)thio)phenyl)acetic acid level at 100 uM measured after 15 mins by LC-MS/MS analysis. It is filed as ADME, subcellular. To be noted: s9, 0.25 h. The gist of the method:
(§4)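 Human brain S9 at 1 mg/mL, with or without […] PF-3845, was prewarmed 5 min at 37 °C. It was incubated 15 min at 37 °C with 100 µM prodrug (final), then quenched with MeCN/DMF containing d₆-sobetirome. Parent acid was measured by LC-MS/MS. FAAH-dependent level = untreated sample (n=3) minus mean PF-3845 samples (n>2).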

Series [6] is described as follows: Prodrug conversion in C57BL/6 mouse brain assessed as 4-chlorobenzoate formation at 9.14 umol/kg, ip measured up to 6 hrs by LC-MS/MS analysis. It is filed as ADME, organism-based. To be noted: in vivo, BLD = below limit of detection. An outline of the steps: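 Male C57BL/6 mice (n=3) received prodrug at […] i.p. in DMSO. Brain was collected at 0.5, 2 and 6 h. The 4-chlorobenzoate cleavage product was sought by LC-MS/MS against a vehicle-brain standard curve with d₆-sobetirome internal standard; the limit was LoQ.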

Series [7] is described as follows: Prodrug conversion in C57BL/6 mouse brain assessed as bezafibrate level at 9.14 umol/kg, ip measured after 1 hr in presence of FAAH inhibitor PF-3845 by LC-MS/MS analysis. It is filed as ADME, organism-based. To be noted: in vivo. The gist of the method: as §1
Series [8] concerns the target T2, Fatty-acid amide hydrolase 2 (Homo sapiens, UniProt Q6GMR7).
T2 sequence (Q6GMR7 whole entry): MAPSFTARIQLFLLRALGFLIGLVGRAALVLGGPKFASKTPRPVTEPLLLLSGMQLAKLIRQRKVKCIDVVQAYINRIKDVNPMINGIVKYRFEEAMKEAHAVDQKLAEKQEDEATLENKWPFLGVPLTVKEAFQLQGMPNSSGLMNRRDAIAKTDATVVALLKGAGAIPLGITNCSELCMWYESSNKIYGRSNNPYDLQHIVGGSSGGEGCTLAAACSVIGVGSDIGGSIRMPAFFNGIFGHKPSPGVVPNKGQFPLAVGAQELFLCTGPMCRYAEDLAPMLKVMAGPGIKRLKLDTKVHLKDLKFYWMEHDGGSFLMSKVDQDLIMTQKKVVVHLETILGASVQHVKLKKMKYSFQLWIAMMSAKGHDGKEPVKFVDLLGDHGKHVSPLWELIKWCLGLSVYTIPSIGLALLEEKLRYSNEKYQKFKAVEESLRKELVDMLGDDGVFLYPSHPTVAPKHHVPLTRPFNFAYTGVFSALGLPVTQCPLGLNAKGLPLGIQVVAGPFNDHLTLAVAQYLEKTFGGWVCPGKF
The experiment in a line: Substrate activity at FAAH2 in human brain S9 fraction assessed as bezafibrate level at 100 uM measured after 15 mins by LC-MS/MS analysis. It is filed as ADME, subcellular. The note with it: s9, 0.25 h. The gist of the method:
as §4

Series [9] is described as follows: AUC (0.5 to 6 hrs) in C57BL/6 mouse serum assessed as bezafibrate level at 9.14 umol/kg, ip by LC-MS/MS analysis. The note with it: in vivo. More on the design: dose 9.14 umol/kg, time upper 6 hr, time lower 0.5 hr, route intraperitoneal. Type of series: ADME, organism-based. An outline of the steps: as §2
The nature of series [10]: Renal toxicity in C57BL/6 mouse assessed effect on Fasn gene expression in kidney at 9.14 umol/kg, ip administered once daily for 7 days by Trizol reagent based RT-qPCR analysis. To be noted: in vivo, 168 h. It is filed as organism-based. An outline of the steps: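 Male C57BL/6 mice (n=5) were dosed once daily for 7 days i.p. with parent drug at […], equimolar prodrug, or vehicle. The vehicle was 1:1:8 Kolliphor:NMP:water. Target gene expression was compared between groups per tissue by 2-tailed unpaired t test.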
For orientation: In qPCR the cycle at which signal appears reflects the starting amount.

Series [11] can be described thus: AUC (0.5 to 6 hrs) in C57BL/6 mouse brain assessed as bezafibrate level at 9.14 umol/kg, ip by LC-MS/MS analysis. More on the design: time 0.5-6 hr, dose 9.14 umol/kg, route intraperitoneal. To be noted: in vivo. Type of series: ADME, organism-based. The gist of the method:
as §2

Series [12] can be described thus: Brain to serum concentration ratio, Kp of the compound in C57BL/6 mouse assessed as bezafibrate level at 9.14 umol/kg, ip by LC-MS/MS analysis. Type of series: ADME, organism-based. An outline of the steps: as §3

The structures appear in SMILES notation.

In general, Kp refers to tissue or fluid exposure divided by exposure in the circulation. As to `CCCc1c(OCCCSc2ccc(CC(=O)NC)cc2Cl)ccc2c(C(F)(F)F)noc12`, the Drug metabolism entry in series [1] and in series [5] was “Metabolite_Notdetected” throughout. Also, the AUC in series [2] was 276.5 ng·h/g; in series [4] it was 12.64 ng·h/g. The Kp in series [3] is 0.05.
As to `CNC(=O)C(C)(C)Oc1ccc(CCNC(=O)c2ccc(Cl)cc2)cc1`, the Drug metabolism entry in series [6] is reported as “Bld”; in series [7] it was “Metabolite_Notdetected”; in [8], “Metabolite_Detected”; in [10], “Metabolite_Detected”. Further, the AUC in series [9] was determined as 470.6 ng·h/g; in [11], 26.3 ng·h/g. In addition, the Kp in series [12] is given as 0.06.

(Values after ChEMBL document CHEMBL4622977, “A CNS-Targeting Prodrug Strategy for Nuclear Receptor Modulators” (J Med Chem, 2020).)
